In ChEMBL document CHEMBL4321823, “Benzyl Phenylsemicarbazides: A Chemistry-Driven Approach Leading to G Protein-Biased Dopamine D4 Receptor Agonists with High Subtype Selectivity” (J Med Chem, 2019):
pKi: −log10 of the molar value.

Columns and labels:
Format in all cases: cell-based
Homo sapiens [1] = organism: Homo sapiens; test: Selectivity index, ratio of Ki for displacement of [3H] Spiperone from human D3 receptor expressed in CHO cells to Ki for displacement of [3H] Spiperone from human D4.4 receptor expressed in CHO cells
In short: (§1)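 Competition binding against [3H]spiperone on membranes of CHO cells stably expressing cloned human D2L, D2S, D3 or D4.4 receptors. Ki from monophasic curve fits; mean ± SEM of three to seven experiments, each in triplicate. Selectivity calculated as Ki(D2L, D2S or D3) divided by Ki(D4.4).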

D(2) dopamine receptor [2] = molecular target: T1, D(2) dopamine receptor (Homo sapiens, UniProt P14416); test: Displacement of [3H] Spiperone from human D2S receptor expressed in CHO cells by competitive radioligand binding assay
D(2) dopamine receptor [3] = molecular target: T1, D(2) dopamine receptor; test: Displacement of [3H] Spiperone from human D2L receptor expressed in CHO cells by competitive radioligand binding assay
D(4) dopamine receptor = molecular target: T2, D(4) dopamine receptor (Homo sapiens, UniProt P21917); test: Displacement of [3H] Spiperone from human D4.4 receptor expressed in CHO cells by competitive radioligand binding assay
T2 sequence (P21917 whole entry): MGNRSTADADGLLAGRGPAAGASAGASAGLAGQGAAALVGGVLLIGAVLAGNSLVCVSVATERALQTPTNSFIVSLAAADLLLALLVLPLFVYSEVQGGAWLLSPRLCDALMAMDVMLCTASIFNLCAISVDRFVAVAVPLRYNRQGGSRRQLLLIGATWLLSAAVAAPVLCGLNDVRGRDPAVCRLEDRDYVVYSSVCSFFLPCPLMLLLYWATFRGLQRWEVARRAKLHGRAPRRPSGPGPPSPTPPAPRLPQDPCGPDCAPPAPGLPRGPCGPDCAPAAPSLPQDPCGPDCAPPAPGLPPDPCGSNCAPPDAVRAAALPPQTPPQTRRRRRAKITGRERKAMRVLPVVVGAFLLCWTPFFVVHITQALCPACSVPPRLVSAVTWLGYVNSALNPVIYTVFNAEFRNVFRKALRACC

Homo sapiens [4] = organism: Homo sapiens; test: Selectivity index, ratio of Ki for displacement of [3H] Spiperone from human D2S receptor expressed in CHO cells to Ki for displacement of [3H] Spiperone from human D4.4 receptor expressed in CHO cells; in short: as §1
Homo sapiens [5] = organism: Homo sapiens; test: Selectivity index, ratio of Ki for displacement of [3H] Spiperone from human D2L receptor expressed in CHO cells to Ki for displacement of [3H] Spiperone from human D4.4 receptor expressed in CHO cells; in short: as §1
D(3) dopamine receptor = D(3) dopamine receptor (Homo sapiens, UniProt P35462); test: Displacement of [3H] Spiperone from human D3 receptor expressed in CHO cells by competitive radioligand binding assay
D(3) dopamine receptor, sequence (P35462 whole entry): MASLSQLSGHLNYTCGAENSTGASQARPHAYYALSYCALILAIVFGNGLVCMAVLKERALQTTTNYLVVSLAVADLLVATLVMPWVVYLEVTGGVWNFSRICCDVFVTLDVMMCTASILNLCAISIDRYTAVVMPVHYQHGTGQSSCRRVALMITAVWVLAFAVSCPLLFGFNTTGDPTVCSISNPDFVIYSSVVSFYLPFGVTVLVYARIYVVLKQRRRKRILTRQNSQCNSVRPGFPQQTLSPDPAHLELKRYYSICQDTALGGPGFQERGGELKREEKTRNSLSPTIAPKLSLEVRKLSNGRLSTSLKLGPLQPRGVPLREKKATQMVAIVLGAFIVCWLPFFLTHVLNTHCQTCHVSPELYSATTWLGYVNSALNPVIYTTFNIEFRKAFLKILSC

T1 sequence (P14416 whole entry): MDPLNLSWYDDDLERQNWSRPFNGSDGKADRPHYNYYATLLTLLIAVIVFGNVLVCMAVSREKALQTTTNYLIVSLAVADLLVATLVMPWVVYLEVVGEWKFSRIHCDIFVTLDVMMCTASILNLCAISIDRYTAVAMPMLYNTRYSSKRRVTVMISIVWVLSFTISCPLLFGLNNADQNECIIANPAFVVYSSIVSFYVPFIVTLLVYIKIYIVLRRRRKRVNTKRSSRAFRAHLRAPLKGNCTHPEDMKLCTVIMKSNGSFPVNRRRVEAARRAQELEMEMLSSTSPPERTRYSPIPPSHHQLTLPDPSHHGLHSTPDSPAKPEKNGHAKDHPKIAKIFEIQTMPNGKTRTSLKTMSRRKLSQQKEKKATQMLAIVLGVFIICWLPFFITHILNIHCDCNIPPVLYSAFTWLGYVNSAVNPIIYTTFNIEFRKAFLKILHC

| SMILES | pKi (D(2) dopamine receptor [2]) | pKi (D(2) dopamine receptor [3]) | pKi (D(4) dopamine receptor) | pKi (D(3) dopamine receptor) | Ratio Ki (Homo sapiens [1]) | Ratio Ki (Homo sapiens [4]) | Ratio Ki (Homo sapiens [5]) |
| --- | --- | --- | --- | --- | --- | --- | --- |
| COc1ccc(N(Cc2cccc(OC)c2)NC(=O)NCCCN2CCN(c3ccccc3OC)CC2)cc1 | 6.96 | 6.82 | 7.48 | 6.49 | 9.7 | 3.3 | 4.5 |
| O=C(NCCCN1CCN(c2ccc(I)cc2)CC1)NN(Cc1ccccc1)c1ccccc1 | 6.17 | 6.16 | 7.68 | 5.89 | 62 | 32 | 33 |
| C=C(C)CN(NC(=O)NCCCN1CCN(c2ccccc2OC)CC1)c1ccc(OC)cc1 | 6.52 | 6.68 | 7.19 | 6.07 | 13 | 4.7 | 3.3 |
| O=C(NCCCN1CCN(c2ccc(Cl)cc2)CC1)NN(Cc1ccccc1)c1ccccc1 | 6.39 | 6.19 | 8.01 | 5.96 | 110 | 42 | 66 |
| O=C(NCCCN1CCN(c2ccc(Cl)cc2)CC1)NN(Cc1ccc(F)cc1)c1ccccc1 | 6.42 | 6.30 | 7.77 | 6.07 | 50 | 22 | 29 |
| COc1ccccc1N1CCN(CCNC(=O)NN(Cc2ccccc2)c2ccc(F)cc2)CC1 | 7.15 | 7.00 | 8.05 | 6.15 | 78 | 7.9 | 11 |
| O=C(NCCN1CCN(c2ccc(I)cc2)CC1)NN(Cc1ccccc1)c1ccccc1 | 6.29 | 6.31 | 7.36 | 5.74 | 38 | 12 | 11 |
| O=C(NCCCN1CCN(c2ncccn2)CC1)NN(Cc1ccc(F)cc1)c1ccccc1 | 6.51 | 6.37 | 7.72 | 5.72 | 100 | 16 | 23 |
| O=C(NCCN1CCN(c2ccc(Br)cc2)CC1)NN(Cc1ccccc1)c1ccccc1 | 6.37 | 6.41 | 7.55 | 5.74 | 64 | 15 | 14 |
| COc1ccc(N(Cc2ccc(F)cc2)NC(=O)NCCCN2CCN(c3ccccc3OC)CC2)cc1 | 6.96 | 6.80 | 8.54 | 6.40 | 140 | 38 | 55 |
| O=C(NCCCN1CCN(c2ncccn2)CC1)NN(Cc1ccccc1)c1ccccc1 | 6.36 | 6.24 | 7.74 | 5.70 | 110 | 24 | 32 |
| C=CCN(NC(=O)NCCCN1CCN(c2ccccc2OC)CC1)c1ccc(OC)cc1 | 6.47 | 6.74 | 7.21 | 6.18 | 11 | 5.6 | 3 |
| COc1ccccc1N1CCN(CCCNC(=O)NN(Cc2ccc(C#N)cc2)c2ccc(F)cc2)CC1 | 6.92 | 6.68 | 7.82 | 6.19 | 43 | 8 | 14 |
| O=C(NCCCN1CCN(c2ccc(Br)cc2)CC1)NN(Cc1ccc(F)cc1)c1ccccc1 | 6.21 | 6.10 | 7.34 | 5.85 | 30 | 13 | 17 |
| O=C(NCCCN1CCN(c2ccc(Br)cc2)CC1)NN(Cc1ccccc1)c1ccccc1 | – | – | 7.85 | 5.82 | – | – | – |
| Cc1cccc(C(=O)NCN2CCN(c3ccccc3C#N)CC2)c1 [PD-168,077] | 5.96 | 5.64 | – | 5.33 | – | – | – |

Molecules with a higher pKi (D(3) dopamine receptor), results first:

| pKi (D(2) dopamine receptor [2]) | pKi (D(2) dopamine receptor [3]) | pKi (D(4) dopamine receptor) | pKi (D(3) dopamine receptor) | SMILES | Ratio Ki (Homo sapiens [1]) | Ratio Ki (Homo sapiens [4]) | Ratio Ki (Homo sapiens [5]) |
| --- | --- | --- | --- | --- | --- | --- | --- |
| 6.85 | 6.57 | 7.44 | 6.92 | COc1ccccc1N1CCN(CCNC(=O)/N=N/c2ccc(F)cc2)CC1 | 3.3 | 3.9 | 7.5 |
| 7.38 | 6.85 | 8.23 | 6.96 | COc1ccccc1N1CCN(CCCNC(=O)NN(Cc2ccc(-c3ccccc3)cc2)c2ccc(F)cc2)CC1 | 19 | 7.1 | 24 |
| 7.72 | 7.35 | 8.77 | 6.92 | COc1ccc(N(Cc2ccccc2)NC(=O)NCCCN2CCN(c3ccccc3OC)CC2)cc1 | 71 | 11 | 26 |
| 7.46 | 7.23 | 8.21 | 7.07 | COc1ccc(N(Cc2cccc(F)c2)NC(=O)NCCCN2CCN(c3ccccc3OC)CC2)cc1 | 14 | 5.6 | 10 |
| 7.29 | 6.96 | 7.70 | 6.85 | COc1ccccc1N1CCN(CCCNC(=O)/N=N/c2ccc(F)cc2)CC1 | 7 | 2.6 | 5.5 |
| 7.62 | 7.46 | 7.82 | 7.21 | COc1ccccc1N1CCN(CCCNC(=O)NN(Cc2ccccc2)c2ccc(Cl)cc2Cl)CC1 | 4 | 1.6 | 2.3 |
| 7.03 | 6.82 | 7.92 | 6.55 | COc1ccccc1N1CCN(CCCNC(=O)NN(Cc2ccc(C#N)cc2)c2ccc(Cl)cc2Cl)CC1 | 23 | 7.8 | 13 |
| 7.52 | 7.11 | 8.34 | 7.07 | COc1ccccc1N1CCN(CCCNC(=O)NN(Cc2ccc(F)cc2)c2ccc(F)cc2)CC1 | 18 | 6.5 | 17 |
| 7.47 | 7.26 | 8.47 | 6.89 | COc1ccccc1N1CCN(CCCNC(=O)NN(Cc2ccccc2)c2ccc(Br)cc2)CC1 | 38 | 10 | 16 |
| 7.72 | 7.38 | 8.59 | 7.12 | COc1ccc(N(Cc2ccccc2F)NC(=O)NCCCN2CCN(c3ccccc3OC)CC2)cc1 | 29 | 7.3 | 16 |
| 7.59 | 7.39 | 8.59 | 7.02 | COc1ccccc1N1CCN(CCCNC(=O)NN(Cc2ccccc2F)c2ccc(Cl)cc2)CC1 | 36 | 10 | 16 |
| – | – | – | 8.51 | COc1ccccc1N1CCN(CCCCNC(=O)/N=N/c2ccc(F)cc2)CC1 | 0.033 | 0.36 | 0.4 |
| 7.03 | 6.80 | 8.36 | 7.12 | COc1ccccc1N1CCN(CCCCNC(=O)NN(Cc2ccccc2)c2ccc(F)cc2)CC1 | 17 | 21 | 36 |
| 6.96 | 6.60 | 7.80 | 6.66 | COc1ccc(N(Cc2ccc(C#N)cc2)NC(=O)NCCCN2CCN(c3ccccc3OC)CC2)cc1 | 14 | 6.9 | 16 |
| 7.64 | 7.49 | 8.54 | 6.89 | COc1ccccc1N1CCN(CCCNC(=O)NN(Cc2ccccc2)c2ccc(Cl)cc2)CC1 | 45 | 7.9 | 11 |
| 7.33 | 7.04 | 8.44 | 6.80 | COc1ccccc1N1CCN(CCCNC(=O)NN(Cc2ccccc2F)c2ccc(F)cc2)CC1 | 44 | 13 | 26 |
| 7.21 | 6.96 | 8.23 | 6.82 | COc1cccc(CN(NC(=O)NCCCN2CCN(c3ccccc3OC)CC2)c2ccc(F)cc2)c1 | 25 | 11 | 19 |
| 7.34 | 7.14 | 8.42 | 7.06 | COc1ccccc1N1CCN(CCCNC(=O)NN(Cc2cccc(F)c2)c2ccc(F)cc2)CC1 | 23 | 12 | 19 |
| 7.66 | 7.35 | 8.48 | 7.04 | COc1ccccc1N1CCN(CCCNC(=O)NN(Cc2ccccc2F)c2ccc(Br)cc2)CC1 | 28 | 6.7 | 14 |
